NR2E3 ag-1: activates human photoreceptor nuclear receptor NR2E3; 0.12% of 320,000 active; GST-NR2E3/biotin-RetCOR TR-FRET, 1536-well; inhibition of corepressor binding, % at 4.78 µM; AID 2300; Q9Y5X4;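 active means percent inhibition above the cutoff of mean plus 3 SD of all tested compounds, set per screening campaign, cut at about 20% in these data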;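 further: 0% = DMSO wells and 100% = biotin wells as full block of FRET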
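System: GST-tagged NR2E3 plus biotinylated RetCOR corepressor; Amount: 1.35 nM GST-tagged NR2E3 final; Dosing: single nominal compound dose of 4.8 µM; Schedule: 5 h incubation at 4 °C; Technique: TR-FRET with europium anti-GST and streptavidin-D2, 340 nm excitation; Controls: biotin wells as high control, 0.6% DMSO wells as low control.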
GalR3 antagonist: human GalR3 antagonism. O60755. inhibition, % at 3 µM. 0.44% of 360,000 active. HEK293 GalR3-CNG cAMP membrane potential fluorescence; galR3 body fused to GalR1 C-terminus. AID 651719;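 active means inhibition above the screen-wide average plus 3 SD, cut at about 13% in these data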;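 further: forskolin and galanin both at EC90 stimulate the cells; cAMP rise reported by CNG channel membrane potential dye signal; 0% = forskolin plus galanin with DMSO and 100% = forskolin alone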
Target sequence (O60755 1-299 limits assumed): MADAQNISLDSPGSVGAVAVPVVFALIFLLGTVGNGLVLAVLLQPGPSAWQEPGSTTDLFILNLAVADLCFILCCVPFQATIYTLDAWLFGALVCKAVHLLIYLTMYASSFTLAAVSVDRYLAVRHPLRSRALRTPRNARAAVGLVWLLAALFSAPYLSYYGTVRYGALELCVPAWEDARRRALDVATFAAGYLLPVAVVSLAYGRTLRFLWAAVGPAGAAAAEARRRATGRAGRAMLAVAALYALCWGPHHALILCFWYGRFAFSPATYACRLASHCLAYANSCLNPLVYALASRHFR
CHT allo act: allosterically activates the human high affinity choline transporter; B-score at 10 µM; CHT-expressing cells, membrane potential dye, choline EC20; hits give high values; LV-AA mutant CHT in HEK293 cells; 0.49% of 310,000 active; Q9GZV3;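 active means initial fluorescence not abnormally high and integrated response B-score, plate-corrected, over 3 SD above library mean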
NR2E3 ag-2: activates human NR2E3 receptor; Q9Y5X4; CHO-S Gal4-NCOR/VP16-NR2E3 two-hybrid, luciferase; inhibition of corepressor binding, % at 3.98 µM; 0.35% of 360,000 active; AID 602229;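 active means inhibition above the mean of all tested compounds plus 3 SD, cut at about 70% in these data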;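 further: 0% = DMSO with NR2E3 transfected cells and 100% = cells lacking NR2E3 construct; higher means lower luciferase signal from less NR2E3 corepressor binding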
COUP-TFII inh: NR2F2 (human) inhibition, primary screen; 0.7% of 370,000 active; P24468; inhibition, % at 8.6 µM; HEK293T NGFI-A luciferase reporter, luminescence;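 active means inhibition above a per-plate cutoff, mean inhibition of test wells between control levels plus 3 SD, cut at about 38% in these data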;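 further: cells cotransfected with COUP-TFII expression vector driving the NGFI-A reporter; 0% = median of COUP-TF2 test wells and 100% = reporter-only cells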
Target sequence (P24468 whole entry, looked up): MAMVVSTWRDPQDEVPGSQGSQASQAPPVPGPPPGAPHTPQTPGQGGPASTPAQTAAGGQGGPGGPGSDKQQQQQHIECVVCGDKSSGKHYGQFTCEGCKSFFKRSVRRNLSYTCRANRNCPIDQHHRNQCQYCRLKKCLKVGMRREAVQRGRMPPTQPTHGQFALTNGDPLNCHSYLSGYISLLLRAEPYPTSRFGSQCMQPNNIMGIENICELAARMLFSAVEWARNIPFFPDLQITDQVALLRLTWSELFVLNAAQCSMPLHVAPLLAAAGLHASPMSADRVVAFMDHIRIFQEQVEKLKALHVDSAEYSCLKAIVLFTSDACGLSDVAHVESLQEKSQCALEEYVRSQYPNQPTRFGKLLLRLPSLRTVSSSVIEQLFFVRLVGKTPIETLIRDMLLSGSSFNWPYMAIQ
CHT block: inhibitors of human choline transporter CHT; CHT-expressing cells, membrane potential dye, choline response; hits give low values; Q9GZV3; AID 488975; 0.86% of 310,000 active; B-score at 10 µM;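 active means B-score over 3 SD under the library average, and starting fluorescence ratio not unusually high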;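 further: choline stimulus applied at its EC90 after an EC20 pre-addition; B-score computed on integrated fluorescence ratio after choline addition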
CHT activ conf: human CHT activation, confirmatory screen. AID 504833. CHT-expressing cells, membrane potential dye fluorescence (FDSS); % of choline EC20–EC90 response window; HEK293 expressing CHT LV-AA mutant; choline added at its EC20. 91% of 2,500 active. shares compounds with CHT allo act. activation, % at 10 µM;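 active means primary screen active, with duplicate mean activation above negative control mean plus 3 SD, cut at about 11% in these data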
HEK293 MP dye: activity in parental HEK293 cells lacking CHT; 62% of 2,500 active; ratio readout change at 10 µM, hits read low; membrane potential dye fluorescence (FDSS); measured after EC20 choline addition; AID 623908; shares compounds with CHT allo act;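 active means duplicate-averaged ratio beyond 3 SD from buffer wells, up or down, though filed actives are nearly all decreases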
* = called active by the depositor; i = inactive; . = no result shown. Rows were chosen to be rich in hits. Some 2.3% of all compounds tested hit in one or more screens of this group.

SMILES | NR2E3 ag-1 | GalR3 antagonist | CHT allo act | NR2E3 ag-2 | COUP-TFII inh | CHT block | CHT activ conf | HEK293 MP dye
Cn1c(=O)[nH]c(=O)c2c1nc(N1CCN(Cc3ccccc3)CC1)n2CCSc1ncccn1 | -0.6 | . | i | -29.6 | 15.3 | i | . | .
COc1ccccc1C(c1nnnn1CCc1ccccc1)N1CCN(c2ccccc2)CC1 (stereo not given) | 0.2 | 1.7 | i | -14.0 | -8.6 | i | . | .
COc1ccc(Br)cc1CN(C)CC(=O)Nc1c(Cl)cccc1Cl | -4.3 | -5.9 | i | -8.2 | 8.5 | i | 6.7 | i
Cc1cc(C)n2nc(C(=O)N/N=C/c3ccco3)nc2n1 | -2.0 | -7.1 | 7.05* | -10.9 | -18.8 | i | 59.3* | -60.4*
COc1ccc(Br)cc1CN(C)C(=O)c1ccccc1OCc1c(C)noc1C | 4.0 | -8.0 | i | 11.5 | 14.6 | i | 37.7* | i
O=C(N/N=C/c1ccc([N+](=O)[O-])o1)C(O)c1ccccc1 (stereo not given) | -1.2 | 1.2 | i | -20.1 | -2.6 | i | . | .
Cc1cc(C[n+]2cc(Br)ccc2N)c2ncccc2c1 | -1.1 | -6.8 | 8.47* | 3.9 | -11.8 | i | 49.3* | -43.9*
COc1ccccc1CCn1cnc(-c2cccc(F)c2)c1CC(C)C | . | -7.6 | . | . | 26.0 | . | . | .
CC(=O)OC12CCCN(C1)/C(=C/c1cccnc1)C2 (stereo not given) | . | . | . | . | 3.5 | . | . | .
COc1ccc(C2=CSC3=NCCN23)cc1Br | 3.9 | -3.4 | 6.56* | -4.3 | 2.0 | i | 29.4* | -47*
CC(C)COP(=O)(OCC(C)C)C(Nc1ccccc1)c1ccc(F)cc1 (stereo not given) | 1.8 | -7.6 | i | 3.8 | -5.9 | i | 15.0* | i
Cc1cc(C)nc(/N=C(\N)N2CCCCC2)n1 | 1.0 | -2.0 | 6.89* | -8.2 | 23.7 | i | 52.0* | -41.1*
CN1CCN(c2nc(N3CCN(CCO)CC3)nc3ccccc23)CC1 | 1.3 | -4.5 | 11* | -8.7 | -0.7 | i | 37.0* | -102*
CCCCn1c(=N)n(CCOc2ccc(C)cc2)c2ccccc21 | -3.0 | -2.9 | 9.71* | 10.8 | 4.2 | i | 25.0* | i
COc1ccc2c(c1)CN1CN(Cc3ccc(F)cc3)S(=O)(=O)CC21 (stereo not given) | . | . | . | . | -8.8 | . | . | .
Cc1nnc(NCc2ccncc2)c2ccccc12 | 1.5 | -0.6 | 7.07* | 4.0 | -7.7 | i | 56.1* | -46.4*
COCc1cc(=O)n2[nH]cc(-c3ccccc3)c2n1 | 1.4 | -2.0 | i | -28.4 | -23.2 | i | . | .
O=[N+]([O-])c1cccc(-c2nc(-c3ccncc3)no2)c1 | 4.4 | 1.4 | 7.13* | -131.0 | -17.5 | i | 44.2* | -43.3*
CCN(CC)CCn1c(=N)n(CC(O)COc2ccccc2)c2ccccc21 (stereo not given) | 2.3 | -8.0 | 7.25* | -2.2 | -17.7 | i | 21.1* | i
COC1=C(Nc2ccccc2OC)C(=O)c2ccccc2C1=O | -1.3 | -3.4 | 8.74* | 13.4 | -8.9 | i | 36.7* | -41.4*
CC(C)C1Oc2ccccc2N(CC(=O)NC2CCCCC2)C1=O (stereo not given) | -1.3 | -9.2 | i | -12.3 | 2.2 | i | 9.8* | i
C[C@@H]1[C@H](O)[C@@H](C)/C=C/C=C/C=C/C=C/C=C/C=C/C=C/[C@H](OC2O[C@H](C)[C@@H](O)[C@H](N)[C@@H]2O)C[C@@H]2O[C@](O)(C[C@@H](O)C[C@@H](O)[C@H](O)CC[C@@H](O)C[C@@H](O)CC(=O)O[C@H]1C)C[C@H](O)[C@H]2C(=O)O (stereo not given in full) | . | . | . | . | 10.5 | . | . | .
COc1ccccc1C(=O)N1CCCC(c2nc(-c3cccs3)no2)C1 (stereo not given) | . | . | . | . | -16.5 | . | . | .
CCN(CC)C(=O)Cn1nc(Cc2ccncc2)c2ccccc2c1=O | . | . | . | . | -22.3 | . | . | .
c1ccc2cc(Cn3ccc4ccc(-c5ccc6cc[nH]c6c5)cc43)ccc2c1 | . | . | . | . | -5.5 | . | . | .
SMILES | NR2E3 ag-1 | GalR3 antagonist | CHT allo act | NR2E3 ag-2 | COUP-TFII inh | CHT block | CHT activ conf | HEK293 MP dye
Cc1ccc(-n2c(SCC(=O)N/N=C/C=C\c3ccco3)nnc2-c2ccccc2)cc1 | . | . | . | . | 7.6 | . | . | .
Cc1cc(C)n2nc(C(=O)Nc3nccs3)nc2n1 | -2.1 | -4.7 | i | -59.5 | -45.6 | i | 54.1* | -27.3*
O=C(c1ccncc1F)N1CCC(n2nnc3ncccc32)CC1 | . | . | . | . | -14.9 | . | . | .
CCN1C(=O)c2cccc3c(S(=O)(=O)NCCCN4CCOCC4)ccc1c23 | 2.7 | -4.1 | 6.96* | -21.7 | 2.7 | i | 59.5* | -53.8*
CCOC(=O)c1cnc2c(cnn2C)c1NCCCn1ccnc1 | 3.7 | -0.8 | 7.19* | -27.7 | 0.2 | i | 44.0* | -80.7*
COc1ccc(Cn2ccnc2SCC(=O)Nc2cccc(NC(C)=O)c2)cc1 | 0.3 | -3.8 | i | -12.8 | 9.0 | i | . | .
CCCC[n+]1ccn(-c2nc3c([N+](=O)[O-])cccc3n2C)c1 | . | 5.0 | i | -8.8 | -2.1 | i | 66.6* | -54.5*
Cc1c(F)cccc1NC(=O)CSCC(=O)Nc1ccccc1 | 1.2 | -1.1 | i | -13.1 | -24.6 | i | . | .
COc1ccc(C(=O)Nc2cccc(S(=O)(=O)N(C)C)c2)cc1S(=O)(=O)N1CCOCC1 | . | -0.6 | . | -6.9 | -7.4 | . | . | .
OCCNc1nc(N2CCN(Cc3ccccc3)CC2)nc2ccccc12 | 4.6 | -10.4 | i | -17.6 | -7.5 | i | 59.5* | -71.9*
Cn1c(=O)c2c(nc(N3CCOCC3)n2CCCNC2=NCCC2)n(C)c1=O | -2.1 | -0.9 | 8.82* | 8.6 | -5.7 | i | 54.4* | -55.7*
COCCN1C(=O)C2=C(C1=O)C1N(C)c3ccccc3[C@@]13C[C@@H](CO)N(S(=O)(=O)c1ccc(OC)cc1)C3=N2 (stereo not given in full) | . | . | . | . | -15.2 | . | . | .
COc1ccc(C(=O)N(CCc2ccccc2)Cc2ccccc2)c(OC)n1 | 1.1 | -8.7 | 10.5* | -5.0 | -7.1 | i | 14.3* | i
CC(SC(=S)N(C)Cc1cccs1)C(=O)O (stereo not given) | 0.9 | -6.9 | i | -36.2 | 10.1 | i | . | .
CC1C(=O)C(C)C(c2ccccc2F)NC1c1ccccc1F (stereo not given) | -0.1 | -10.4 | i | -0.1 | 7.6 | i | 27.9* | i
CCOC(=O)C[n+]1ccc2c([nH]c3ccccc32)c1C | 0.3 | -2.5 | i | 21.1 | 5.6 | i | 49.5* | -40.6*
CN(C)[C@H]1CCN(c2ccc3c(c2)O[C@H]2CCN(C2)S3(=O)=O)C1 | . | . | . | . | -17.9 | . | . | .
N=c1c2c(n(Cc3ccc(F)cc3)c3c1CCC3)CCC2 | 0.4 | -11.3 | 7.09* | -6.6 | 35.6 | i | 48.6* | -50.5*
